In ChEMBL document CHEMBL4033712, “Synthesis and biological evaluation of new C-12(α/β)-(N-) sulfamoyl-phenylamino-14-deoxy-andrographolide derivatives as potent anti-cancer agents” (Bioorg Med Chem Lett, 2017):

Key:
Format in all cases: functional
[1] = test system: SN12C; assay: Growth inhibition of human SN12C cells incubated for 48 hrs by sulforhodamine B assay
Method in brief: (§1)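 NCI 60 human tumour cell line panel, five-dose study at 0.01, 0.1, 1, 10 and 100 µM, 48 h incubation. Sulforhodamine B protein-binding dye end point. GI50 (50% decrease in net cell growth), TGI (total growth inhibition) and LC50 (net 50% loss of initial cells) read from log concentration versus % growth inhibition curves.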

[2] = test system: SK-MEL-28; assay: Growth inhibition of human SK-MEL-28 cells incubated for 48 hrs by sulforhodamine B assay; details: SK-MEL-28, 48 h; method in brief: as §1
[3] = test system: SNB-19; assay: Growth inhibition of human SNB19 cells incubated for 48 hrs by sulforhodamine B assay; details: SNB-19, 48 h; method in brief: as §1
[4] = test system: MDA-MB-468; assay: Growth inhibition of human MDA-MB-468 cells incubated for 48 hrs by sulforhodamine B assay; details: MDA-MB-468, 48 h
Method in brief: (§2)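 NCI-60 five-dose screen at 0.01, 0.1, 1, 10 and 100 µM, 48 h incubation, sulforhodamine B end point. GI50 (50% decrease in net growth), TGI (total growth inhibition) and LC50 (net 50% loss of initial cells) taken from log concentration versus % growth inhibition curves.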

[5] = test system: COLO 205; assay: Growth inhibition of human COLO205 cells incubated for 48 hrs by sulforhodamine B assay; details: COLO 205, 48 h; method in brief: as §2
[6] = test system: MDA-MB-231; assay: Growth inhibition of human MDA-MB-231 cells incubated for 48 hrs by sulforhodamine B assay; details: MDA-MB-231, 48 h; method in brief: as §2
[7] = test system: OVCAR-5; assay: Growth inhibition of human OVCAR5 cells incubated for 48 hrs by sulforhodamine B assay; details: OVCAR-5, 48 h; method in brief: as §2
[8] = test system: A498; assay: Growth inhibition of human A498 cells incubated for 48 hrs by sulforhodamine B assay; details: A498, 48 h; method in brief: as §2
[9] = test system: SW-620; assay: Growth inhibition of human SW620 cells incubated for 48 hrs by sulforhodamine B assay; details: SW-620, 48 h; method in brief: as §1
[10] = test system: ACHN; assay: Growth inhibition of human ACHN cells incubated for 48 hrs by sulforhodamine B assay; method in brief: as §2
[11] = test system: K562; assay: Growth inhibition of human K562 cells incubated for 48 hrs by sulforhodamine B assay; details: K562, 48 h; method in brief: as §2
[12] = test system: SF-268; assay: Growth inhibition of human SF268 cells incubated for 48 hrs by sulforhodamine B assay; details: SF-268, 48 h; method in brief: as §1
[13] = test system: SK-MEL-2; assay: Growth inhibition of human SK-MEL-2 cells incubated for 48 hrs by sulforhodamine B assay; details: SK-MEL-2, 48 h; method in brief: as §1
[14] = test system: HCT-116; assay: Growth inhibition of human HCT116 cells incubated for 48 hrs by sulforhodamine B assay; details: HCT-116, 48 h; method in brief: as §2
[15] = test system: NCI-H322M; assay: Growth inhibition of human NCI-H322M cells incubated for 48 hrs by sulforhodamine B assay; method in brief: as §2
[16] = test system: IGROV-1; assay: Growth inhibition of human IGROV1 cells incubated for 48 hrs by sulforhodamine B assay; details: IGROV-1, 48 h; method in brief: as §2
[17] = test system: LOX IMVI; assay: Growth inhibition of human LOXIMVI cells incubated for 48 hrs by sulforhodamine B assay; method in brief: as §2
[18] = test system: HCC 2998; assay: Growth inhibition of human HCC2998 cells incubated for 48 hrs by sulforhodamine B assay; details: HCC 2998, 48 h; method in brief: as §2
[19] = test system: CCRF-CEM; assay: Growth inhibition of human CCRF-CEM cells incubated for 48 hrs by sulforhodamine B assay; method in brief: as §2
[20] = test system: DU-145; assay: Growth inhibition of human DU145 cells incubated for 48 hrs by sulforhodamine B assay; details: DU-145, 48 h; method in brief: as §2
[21] = test system: SF-539; assay: Growth inhibition of human SF539 cells incubated for 48 hrs by sulforhodamine B assay; details: SF-539, 48 h; method in brief: as §1
[22] = test system: 786-0; assay: Growth inhibition of human 786-0 cells incubated for 48 hrs by sulforhodamine B assay; details: 786-0, 48 h; method in brief: as §2
[23] = test system: A549; assay: Growth inhibition of human A549/ATCC cells incubated for 48 hrs by sulforhodamine B assay; details: A549, 48 h; method in brief: as §2
[24] = test system: NCI/ADR-RES; assay: Growth inhibition of human NCI/ADR-RES cells incubated for 48 hrs by sulforhodamine B assay; method in brief: as §2
[25] = test system: HL-60(TB); assay: Growth inhibition of human HL-60(TB) cells incubated for 48 hrs by sulforhodamine B assay; details: HL-60, 48 h
Method in brief: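 NCI-60 five-dose screen at 0.01, 0.1, 1, 10 and 100 µM for 48 h, sulforhodamine B read-out. GI50 taken from log concentration versus % growth inhibition curves as the concentration giving 50% decrease in net cell growth.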

[26] = test system: HT-29; assay: Growth inhibition of human HT-29 cells incubated for 48 hrs by sulforhodamine B assay; details: HT-29, 48 h; method in brief: as §2
[27] = test system: KM12; assay: Growth inhibition of human KM12 cells incubated for 48 hrs by sulforhodamine B assay; details: KM12, 48 h; method in brief: as §2
[28] = test system: TK-10; assay: Growth inhibition of human TK10 cells incubated for 48 hrs by sulforhodamine B assay; details: TK-10, 48 h; method in brief: as §1
[29] = read-out: LC50 (the source's name)

In the case of C=C1CC[C@@H]2[C@](C)(COC(C)=O)[C@H](OC(C)=O)CC[C@@]2(C)[C@H]1CC(Nc1ccc(S(=O)(=O)Nc2ncccn2)cc1)C1=CCOC1=O (some centres not stated), the GI50 [1] was 0.43 µM, the TGI [1] was 1.96 µM and the CC50 [1, 29] was 5.82 µM. For the same compound, the GI50 [2] was 1.69 µM, the LC50 (50% net cell kill) [2] was 6.2 µM and the TGI [2] was 3.24 µM. For the same compound, the GI50 [3] was 1.63 µM, the TGI [3] was 3.76 µM and the CC50 [3, 29] was 8.65 µM. It also gave a GI50 [4] of 1.33 µM, a TGI [4] of 3.57 µM and a GI50 [5] of 1.78 µM. It also gave a TGI [5] of 3.8 µM, a CC50 [5, 29] of 8.11 µM and a GI50 [6] of 1.95 µM. For the same compound, the LC50 (concentration giving net 50% loss of initial cells) [6] was 7.91 µM, the TGI [6] was 3.93 µM and the GI50 [7] was 1.98 µM. The LC50 (concentration causing net 50% loss of initial cells) [7] was 7.47 µM, the TGI [7] was 3.85 µM and the GI50 [8] was 12.3 µM. For the same compound, the LC50 (concentration giving net 50% loss of initial cells) [8] was 49.9 µM, the TGI [8] was 24.7 µM and the GI50 [9] was 0.86 µM. The TGI [9] was 2.25 µM, the CC50 [9, 29] was 5.36 µM and the GI50 [10] was 1.72 µM. It also gave a TGI [10] of 3.27 µM, a CC50 [10, 29] of 6.2 µM and a GI50 [11] of 1.73 µM. For the same compound, the TGI [11] was 11.7 µM, the CC50 [11, 29] was greater than 100 µM and the GI50 [12] was 1.93 µM. For the same compound, the TGI [12] was 4.16 µM, the CC50 [12, 29] was 8.97 µM and the GI50 [13] was 2.36 µM. The TGI [13] was 7.2 µM, the CC50 [13, 29] was 30.4 µM and the GI50 [14] was 0.87 µM. It also gave a TGI [14] of 2.49 µM, a CC50 [14, 29] of 6.51 µM and a GI50 [15] of 3.12 µM. For the same compound, the TGI [15] was 11.1 µM, the CC50 [15, 29] was 35.6 µM and the GI50 [16] was 2.04 µM. It also gave a TGI [16] of 4.41 µM, a CC50 [16, 29] of 9.53 µM and a GI50 [17] of 0.89 µM. The TGI [17] was 2.21 µM, the CC50 [17, 29] was 5.06 µM and the GI50 [18] was 2.1 µM. For the same compound, the TGI [18] was 3.81 µM, the CC50 [18, 29] was 6.9 µM and the GI50 [19] was 0.73 µM. It also gave a TGI [19] of 3.41 µM, a CC50 [19, 29] greater than 100 µM and a GI50 [20] of 1.62 µM. It also gave a TGI [20] of 3.07 µM, a CC50 [20, 29] of 5.83 µM and a GI50 [21] of 1.5 µM. The TGI [21] was 2.94 µM, the CC50 [21, 29] was 5.78 µM and the GI50 [22] was 1.77 µM. It also gave an LC50 (concentration giving net 50% loss of initial cells) [22] of 6.51 µM, a TGI [22] of 3.39 µM and a GI50 [23] of 3.18 µM. It also gave a TGI [23] of 9.98 µM, a CC50 [23, 29] of 34.6 µM and a GI50 [24] of 1.83 µM. It also gave an LC50 (concentration giving net 50% loss of initial cells) [24] greater than 100 µM, a TGI [24] of 5.28 µM and a GI50 [25] of 1.3 µM. It also gave a TGI [25] of 3.64 µM, a CC50 [25, 29] greater than 100 µM and a GI50 [26] of 1.03 µM. For the same compound, the TGI [26] was 2.79 µM, the GI50 [27] was 2.33 µM and the TGI [27] was 5.54 µM. It also gave a CC50 [27, 29] of 17.8 µM, a GI50 [28] of 2.77 µM and a TGI [28] of 6.03 µM. It also gave a CC50 [28, 29] of 18.3 µM.
